“And” between values parts separate entries of the source, which are not always exact repeats. Equal values may be shown once.
Tested on: not listed separately
Experiment: Ratio between Ki values of D2 and S-2A receptors

Row | SMILES | Ratio
1 | CC1CCN(C2=Cc3cc(Cl)ccc3Cc3ccccc32)CC1 | < 1
2 | CN1CCN(C2=Nc3cc(Cl)ccc3N(C)c3ccccc32)CC1 | 7.9
3 | CN1CCC(C2=Cc3cc(Cl)ccc3Cc3ccccc32)CC1 | 200

Further lines, results first:

Row | Ratio | SMILES
4 | 8.3 | C=C1c2ccccc2C=C(C2=CCN(C)CC2)c2ccccc21
5 | 3.7 | C[C@H]1c2ccccc2C=C(C2=CCN(C)CC2)c2ccccc21
6 | 8.6 | C[C@@H]1c2ccccc2C=C(C2=CCN(C)CC2)c2ccccc21
7 | 9.4 | CC1c2ccccc2C=C(C2=CCN(C)CC2)c2ccccc21 (racemic)

Target: T1, 5-hydroxytryptamine receptor 2A (Rattus norvegicus, UniProt P14842)
Experiment: Affinity was evaluated as inhibition constant for serotonin 5-hydroxytryptamine 2A receptor

T1 sequence (P14842 whole entry): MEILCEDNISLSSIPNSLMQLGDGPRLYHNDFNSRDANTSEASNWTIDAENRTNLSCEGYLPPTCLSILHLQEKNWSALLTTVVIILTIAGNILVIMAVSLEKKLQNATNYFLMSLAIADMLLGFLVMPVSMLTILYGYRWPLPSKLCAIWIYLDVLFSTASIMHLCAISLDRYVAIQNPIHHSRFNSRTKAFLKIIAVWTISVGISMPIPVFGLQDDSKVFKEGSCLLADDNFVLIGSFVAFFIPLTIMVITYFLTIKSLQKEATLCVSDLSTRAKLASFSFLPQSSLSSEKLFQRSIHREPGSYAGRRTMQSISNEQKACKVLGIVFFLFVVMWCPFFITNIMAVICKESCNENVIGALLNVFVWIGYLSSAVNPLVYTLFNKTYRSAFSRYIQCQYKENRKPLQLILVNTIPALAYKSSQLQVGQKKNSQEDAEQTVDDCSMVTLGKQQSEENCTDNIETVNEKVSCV

Row | SMILES | Ki
8 | CC1CCN(C2=Cc3cc(Cl)ccc3Cc3ccccc32)CC1 | > 1000 nM
9 | CN1CCN(C2=Nc3cc(Cl)ccc3N(C)c3ccccc32)CC1 | 140 nM
10 | CN1CCC(C2=Cc3cc(Cl)ccc3Cc3ccccc32)CC1 | 3 nM

Next, values leading:

Row | Ki | SMILES
11 | 30 nM | C=C1c2ccccc2C=C(C2=CCN(C)CC2)c2ccccc21
12 | 200 nM | C[C@H]1c2ccccc2C=C(C2=CCN(C)CC2)c2ccccc21
13 | 74 nM | C[C@@H]1c2ccccc2C=C(C2=CCN(C)CC2)c2ccccc21
14 | 72 nM | CC1c2ccccc2C=C(C2=CCN(C)CC2)c2ccccc21 (racemic)
15 | 2200 nM and 830 nM and 1200 nM | CC(C)=C1c2ccccc2C=C(C2=CCN(C)CC2)c2ccccc21

Target: D(2) dopamine receptor (Homo sapiens, UniProt P14416)
Experiment: Affinity was evaluated as inhibition constant for dopamine D-2 receptor

Sequence of D(2) dopamine receptor (P14416 whole entry): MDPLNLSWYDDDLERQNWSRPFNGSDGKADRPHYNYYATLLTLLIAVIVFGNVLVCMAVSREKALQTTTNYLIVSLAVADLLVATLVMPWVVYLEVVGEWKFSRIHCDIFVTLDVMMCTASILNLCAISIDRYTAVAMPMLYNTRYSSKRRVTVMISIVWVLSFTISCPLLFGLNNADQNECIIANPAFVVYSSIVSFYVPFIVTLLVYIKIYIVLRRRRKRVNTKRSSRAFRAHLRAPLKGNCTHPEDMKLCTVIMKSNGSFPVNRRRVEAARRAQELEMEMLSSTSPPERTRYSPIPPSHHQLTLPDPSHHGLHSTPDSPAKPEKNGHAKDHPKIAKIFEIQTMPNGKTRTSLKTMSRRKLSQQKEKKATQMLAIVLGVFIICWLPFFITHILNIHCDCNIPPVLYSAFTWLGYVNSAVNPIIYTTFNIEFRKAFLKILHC

Row | SMILES | Ki
16 | CC1CCN(C2=Cc3cc(Cl)ccc3Cc3ccccc32)CC1 | 1400 nM
17 | CN1CCN(C2=Nc3cc(Cl)ccc3N(C)c3ccccc32)CC1 | 1100 nM
18 | CN1CCC(C2=Cc3cc(Cl)ccc3Cc3ccccc32)CC1 | 560 nM

The remaining lines, values ahead:

Row | Ki | SMILES
19 | 2500 nM | CN1CCN(C2=Nc3ccccc3Nc3ccccc32)CC1
20 | 250 nM | C=C1c2ccccc2C=C(C2=CCN(C)CC2)c2ccccc21
21 | 730 nM | C[C@H]1c2ccccc2C=C(C2=CCN(C)CC2)c2ccccc21
22 | 640 nM | C[C@@H]1c2ccccc2C=C(C2=CCN(C)CC2)c2ccccc21
23 | 680 nM | CC1c2ccccc2C=C(C2=CCN(C)CC2)c2ccccc21 (racemic)
24 | 520 nM and 790 nM and 570 nM | CC(C)=C1c2ccccc2C=C(C2=CCN(C)CC2)c2ccccc21

Target: T2, 5-hydroxytryptamine receptor 2C (Rattus norvegicus, UniProt P08909)
T2 sequence (P08909 whole entry): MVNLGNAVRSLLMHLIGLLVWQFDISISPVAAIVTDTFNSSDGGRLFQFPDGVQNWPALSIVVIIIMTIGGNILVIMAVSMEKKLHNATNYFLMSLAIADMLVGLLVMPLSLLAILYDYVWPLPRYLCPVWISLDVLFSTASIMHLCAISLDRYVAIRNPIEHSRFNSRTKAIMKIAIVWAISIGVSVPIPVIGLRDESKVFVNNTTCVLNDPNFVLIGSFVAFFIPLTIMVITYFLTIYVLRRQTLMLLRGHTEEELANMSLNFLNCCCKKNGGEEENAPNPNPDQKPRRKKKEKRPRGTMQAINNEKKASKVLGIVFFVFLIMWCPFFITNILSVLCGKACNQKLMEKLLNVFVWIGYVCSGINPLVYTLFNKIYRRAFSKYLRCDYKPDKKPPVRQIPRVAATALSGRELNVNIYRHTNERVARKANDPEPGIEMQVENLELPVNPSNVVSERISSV
Experiment: Affinity was evaluated as inhibition constant for serotonin 5-hydroxytryptamine 2C receptor

Row | SMILES | Ki
25 | CC1CCN(C2=Cc3cc(Cl)ccc3Cc3ccccc32)CC1 | > 1000 nM
26 | CN1CCN(C2=Nc3cc(Cl)ccc3N(C)c3ccccc32)CC1 | 74 nM
27 | CN1CCC(C2=Cc3cc(Cl)ccc3Cc3ccccc32)CC1 | 3 nM

Results, then the molecule that gave them:

Row | Ki | SMILES
28 | 84 nM | CN1CCN(C2=Nc3ccccc3Nc3ccccc32)CC1
29 | 35 nM | C=C1c2ccccc2C=C(C2=CCN(C)CC2)c2ccccc21
30 | 250 nM | C[C@H]1c2ccccc2C=C(C2=CCN(C)CC2)c2ccccc21
31 | 70 nM | C[C@@H]1c2ccccc2C=C(C2=CCN(C)CC2)c2ccccc21
32 | 89 nM | CC1c2ccccc2C=C(C2=CCN(C)CC2)c2ccccc21 (racemic)
33 | 3300 nM and 830 nM and 1500 nM | CC(C)=C1c2ccccc2C=C(C2=CCN(C)CC2)c2ccccc21

Target: T1, 5-hydroxytryptamine receptor 2A
Experiment: Affinity was evaluated by inhibition of [125I]LSD binding to NIH 3T3 cells transfected with cloned rat 5-hydroxytryptamine 2A receptor
Assay type: cell-based, NIH3T3
Summary of the method: (§1)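 Membranes from confluent GF-6 and P0 cell monolayers, homogenized in ice-cold 0.32 M sucrose, spun at 44 000g, stored at -80°C in 50 mM Tris-HCl pH 7.6. Triplicate tubes held 5 nM [125I]LSD (stock), test compound at 10^-9 to 10^-5 M final and 1–5 μg protein. Nonspecific binding was defined with 10 μM mesulergine.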

Row | Ki [nM] | SMILES
34 | 2 | CN1CCN(C2=Cc3ccccc3Cc3ccc(Cl)cc32)CC1

Target: D(1A) dopamine receptor (Rattus norvegicus, UniProt P18901)
Experiment: Affinity was evaluated as inhibition constant for dopamine receptor D1 using [3H]-SCH- 23390 as radioligand

Sequence of D(1A) dopamine receptor (P18901 whole entry): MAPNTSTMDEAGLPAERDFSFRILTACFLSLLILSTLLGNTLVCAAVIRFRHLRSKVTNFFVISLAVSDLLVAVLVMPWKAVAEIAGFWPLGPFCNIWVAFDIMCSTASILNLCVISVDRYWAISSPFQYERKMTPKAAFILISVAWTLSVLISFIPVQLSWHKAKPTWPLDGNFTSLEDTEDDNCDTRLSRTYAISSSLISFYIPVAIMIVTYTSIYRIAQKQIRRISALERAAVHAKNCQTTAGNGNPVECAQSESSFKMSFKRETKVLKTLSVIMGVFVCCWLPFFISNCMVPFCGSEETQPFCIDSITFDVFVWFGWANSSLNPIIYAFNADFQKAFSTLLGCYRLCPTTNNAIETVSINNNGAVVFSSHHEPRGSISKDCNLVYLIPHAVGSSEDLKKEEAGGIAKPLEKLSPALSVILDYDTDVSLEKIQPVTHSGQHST

Row | Ki [nM] | SMILES
35 | 14 | CN1CCN(C2=Nc3ccccc3Nc3ccc(Cl)cc32)CC1 [ISOCLOZAPINE]
36 | 200 | CN1CCN(C2=Nc3ccccc3Nc3ccccc32)CC1

Target: T3, Serotonin 3 (5-HT3) receptor (Rattus norvegicus, UniProt P35563+Q9JJ16)
T3 sequence (P35563 whole entry): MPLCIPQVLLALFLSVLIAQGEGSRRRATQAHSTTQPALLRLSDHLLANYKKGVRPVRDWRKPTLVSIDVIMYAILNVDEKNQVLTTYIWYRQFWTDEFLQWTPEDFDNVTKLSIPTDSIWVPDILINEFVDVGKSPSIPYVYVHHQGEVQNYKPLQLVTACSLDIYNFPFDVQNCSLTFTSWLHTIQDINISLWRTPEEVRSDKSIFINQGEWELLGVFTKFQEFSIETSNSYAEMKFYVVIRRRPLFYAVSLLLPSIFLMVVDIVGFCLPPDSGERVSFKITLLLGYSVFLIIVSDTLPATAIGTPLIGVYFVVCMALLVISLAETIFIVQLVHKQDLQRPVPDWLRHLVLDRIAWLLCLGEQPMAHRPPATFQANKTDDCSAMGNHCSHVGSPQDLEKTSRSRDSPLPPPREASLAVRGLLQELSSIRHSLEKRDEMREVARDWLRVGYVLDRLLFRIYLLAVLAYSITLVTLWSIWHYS
T3 sequence (Q9JJ16 whole entry): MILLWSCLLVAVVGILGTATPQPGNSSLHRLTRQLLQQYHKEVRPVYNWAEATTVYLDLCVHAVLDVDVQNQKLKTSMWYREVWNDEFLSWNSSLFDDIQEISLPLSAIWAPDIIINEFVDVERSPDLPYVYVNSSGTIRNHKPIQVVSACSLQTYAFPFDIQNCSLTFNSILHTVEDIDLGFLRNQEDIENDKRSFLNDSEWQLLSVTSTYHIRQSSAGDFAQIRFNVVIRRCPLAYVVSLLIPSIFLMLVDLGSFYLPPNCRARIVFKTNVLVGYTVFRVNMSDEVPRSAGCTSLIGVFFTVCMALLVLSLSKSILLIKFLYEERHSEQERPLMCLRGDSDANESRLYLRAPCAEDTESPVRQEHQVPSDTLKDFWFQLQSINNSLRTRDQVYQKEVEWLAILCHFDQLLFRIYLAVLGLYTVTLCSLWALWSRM
Experiment: Affinity was evaluated by inhibition of [3H]GR-65630 binding to NG108-15 cell transfected with cloned rat 5-hydroxytryptamine 3 receptor
Assay type: cell-based

Row | Ki [nM] | SMILES
37 | 49 | CN1CCN(C2=Cc3ccccc3Cc3ccc(Cl)cc32)CC1

Target: T3, Serotonin 3 (5-HT3) receptor
Experiment: Affinity was evaluated as inhibition constant for serotonin 5-hydroxytryptamine 3 receptor
Assay type: protein-complex assay

Row | Ki [nM] | SMILES
38 | 22 | CN1CCN(C2=Nc3ccccc3Nc3ccc(Cl)cc32)CC1 [ISOCLOZAPINE]
39 | 40 | CN1CCN(C2=Nc3cc(Cl)ccc3N(C)c3ccccc32)CC1
40 | 41 | CN1CCC(C2=Cc3cc(Cl)ccc3Cc3ccccc32)CC1

Row | SMILES | Ki [nM]
41 | CC1CCN(C2=Cc3cc(Cl)ccc3Cc3ccccc32)CC1 | > 1000

Target: T4, D(4) dopamine receptor (Homo sapiens, UniProt P21917)
T4 sequence (P21917 whole entry): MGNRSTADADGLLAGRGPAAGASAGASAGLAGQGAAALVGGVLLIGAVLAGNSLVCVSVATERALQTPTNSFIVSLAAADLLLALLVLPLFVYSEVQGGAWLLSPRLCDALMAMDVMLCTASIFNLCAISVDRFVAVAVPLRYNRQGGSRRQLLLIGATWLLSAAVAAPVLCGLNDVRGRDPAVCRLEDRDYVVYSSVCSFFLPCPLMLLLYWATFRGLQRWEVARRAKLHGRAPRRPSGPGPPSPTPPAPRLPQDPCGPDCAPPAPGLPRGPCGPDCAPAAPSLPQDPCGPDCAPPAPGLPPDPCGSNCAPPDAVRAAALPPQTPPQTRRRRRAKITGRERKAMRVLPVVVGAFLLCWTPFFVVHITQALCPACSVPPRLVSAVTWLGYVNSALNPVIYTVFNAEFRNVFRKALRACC
Experiment: Affinity was evaluated as inhibition constant for dopamine D-4 receptor

Row | SMILES | Ki [nM]
42 | CC1CCN(C2=Cc3cc(Cl)ccc3Cc3ccccc32)CC1 | 1000
43 | CN1CCN(C2=Nc3ccccc3Nc3ccc(Cl)cc32)CC1 [ISOCLOZAPINE] | 16
44 | CN1CCN(C2=Nc3cc(Cl)ccc3N(C)c3ccccc32)CC1 | 120
45 | CN1CCC(C2=Cc3cc(Cl)ccc3Cc3ccccc32)CC1 | 2700

Now from value to molecule:

Row | Ki [nM] | SMILES
46 | 420 | CN1CCN(C2=Nc3ccccc3Nc3ccccc32)CC1
47 | 330 | C=C1c2ccccc2C=C(C2=CCN(C)CC2)c2ccccc21
48 | 400 | C[C@H]1c2ccccc2C=C(C2=CCN(C)CC2)c2ccccc21
49 | 190 | C[C@@H]1c2ccccc2C=C(C2=CCN(C)CC2)c2ccccc21
50 | 320 | CC1c2ccccc2C=C(C2=CCN(C)CC2)c2ccccc21 (racemic)

Tested on: not listed separately
Experiment: Ratio between Ki values of D2 and S-3 receptors

Row | Ratio | SMILES
51 | 28 | CN1CCN(C2=Nc3cc(Cl)ccc3N(C)c3ccccc32)CC1
52 | 14 | CN1CCC(C2=Cc3cc(Cl)ccc3Cc3ccccc32)CC1

Row | SMILES | Ratio
53 | CC1CCN(C2=Cc3cc(Cl)ccc3Cc3ccccc32)CC1 | < 1

Target: T2, 5-hydroxytryptamine receptor 2C
Experiment: Affinity was evaluated by inhibition of [125I]LSD binding to NIH 3T3 cells transfected with cloned rat 5-hydroxytryptamine 2C receptor
Assay type: cell-based, NIH3T3
Summary of the method: as §1

Row | Ki [nM] | SMILES
54 | 6 | CN1CCN(C2=Cc3ccccc3Cc3ccc(Cl)cc32)CC1

Reference: ChEMBL document CHEMBL1127435 (J Med Chem, 1994)
